Screening results (PubChem BioAssay)
Compounds with a hit are over-represented: about 4.3% of the library has one in this group of screens.
HTR2A ag – mouse Htr2a agonists via beta-arrestin recruitment, primary screen, cell-based, luminescence; 5-hydroxytryptamine receptor 2A (Mus musculus), P35363; activation, % at 7.6 µM; 0.66% of 360,000 active; CHO-K1 mHTR2A beta-arrestin complementation; percent of 30 µM serotonin response;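 active = activation above a run cutoff, the mean activation of all tested compounds plus 3 SD, cut at about 14% in these data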
TAAR1 agonist – human TAAR1 agonists, primary screen, Fluo-8 calcium fluorescence, CHO RD-HGA16 cells; Trace amine-associated receptor 1 (Homo sapiens), Q96RJ0; vehicle wells 0%, saturating PEA agonist 100%; activation, % at 3 µM; 0.99% of 360,000 active; AID 624467, 2012;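 active = activation above the mean activation of all test compounds in the run plus 3 SD, cut at about 38% in these data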
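Benchmarks: low control DMSO, high control PEA (EC100); System: CHO RD-HGA16 cells carrying human TAAR1 plus Gα16; Detection: Fluo-8 fluorescence, 5 s baseline then 140 s kinetic read; Schedule: 17-24 h plating, Fluo-8 75 min 37 °C, 30 min RT; Read-out basis: % activation from peak over basal fluorescence ratio, DMSO-to-PEA scaled.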
MC4R ag barr – MC4R agonists recruiting beta-arrestin, primary screen, cell-based, luminescence, agonist arm of biased-ligand search | Melanocortin receptor 4 (Homo sapiens), P32245 | U2OS MC4R beta-arrestin complementation; percent of melanotan II response, DMSO zero | activation, % at 8.9 µM | 0.98% of 360,000 active;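 active = activation above a per-plate cutoff, the mean activation of sample wells on that plate plus 3 SD, cut at about 8% in these data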
Target sequence (P32245 whole entry, looked up): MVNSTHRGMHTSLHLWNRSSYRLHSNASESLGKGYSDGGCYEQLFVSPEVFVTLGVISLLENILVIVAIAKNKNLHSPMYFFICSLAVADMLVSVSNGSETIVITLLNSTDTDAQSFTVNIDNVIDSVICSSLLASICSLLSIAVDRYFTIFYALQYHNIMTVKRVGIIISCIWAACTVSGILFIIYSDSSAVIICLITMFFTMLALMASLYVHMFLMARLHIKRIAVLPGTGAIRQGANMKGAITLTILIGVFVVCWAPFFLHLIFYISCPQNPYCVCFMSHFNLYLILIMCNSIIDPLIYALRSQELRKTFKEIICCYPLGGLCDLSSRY
Beta2AR agonist – beta2AR agonists driving receptor internalization, primary screen, cell-based, FAP fluorogen, flow cytometry | AID 504454, 2011 | 0.43% of 340,000 active | Am2.2-beta2AR cells | response, % (no concentration beside the values);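 active = response above a set limit, near 3 SD of response in nonfluorescent compounds, cut at about 42% in these data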
Target sequence (P07550 whole entry, looked up): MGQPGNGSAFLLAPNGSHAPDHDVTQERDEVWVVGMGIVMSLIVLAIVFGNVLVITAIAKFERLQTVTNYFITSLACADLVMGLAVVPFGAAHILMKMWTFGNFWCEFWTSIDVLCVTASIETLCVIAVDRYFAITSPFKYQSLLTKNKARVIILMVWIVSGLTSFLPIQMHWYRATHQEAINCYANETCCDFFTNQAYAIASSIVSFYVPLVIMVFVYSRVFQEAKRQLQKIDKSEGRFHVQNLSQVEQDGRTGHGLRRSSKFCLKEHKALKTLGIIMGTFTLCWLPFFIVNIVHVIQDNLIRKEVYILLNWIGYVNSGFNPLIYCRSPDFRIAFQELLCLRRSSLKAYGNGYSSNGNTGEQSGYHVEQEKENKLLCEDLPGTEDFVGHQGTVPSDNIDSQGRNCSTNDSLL
MC4R antag cAMP – MC4R antagonists of cAMP signaling, primary screen, cell-based, TR-FRET, antagonist arm of biased-ligand search. Melanocortin receptor 4 (Homo sapiens), P32245. MC4R-expressing cells, MTII-stimulated cAMP, LANCE TR-FRET. inhibition, % at 6.5 µM. 0.48% of 360,000 active;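 active = inhibition above its plate's cutoff, the mean of tested wells on that plate plus 3 SD, cut at about 29% in these data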
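Assay system: U2OS cells stably expressing human melanocortin 4 receptor (MC4R) / Dosing: 6.5 µM / Timing: compound 30 min, challenge 1 h, detection 1 h / Measured by: Eu-cAMP/anti-cAMP TR-FRET, emission 671 nm / Replicates: singlicate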
TAAR1 antagonist – human TAAR1 antagonists, primary screen, Fluo-8 calcium fluorescence, CHO RD-HGA16 cells; Trace amine-associated receptor 1 (Homo sapiens), Q96RJ0; antagonist; inhibition, % at 3 µM; 1.5% of 360,000 active;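 active = inhibition above a per-plate cutoff, the mean inhibition of test compounds on that plate plus 3 SD, cut at about 49% in these data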
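Test system: hTAAR1-expressing CHO RD-HGA16 cells, Gα16-coupled; Probe or stimulus: EC80 β-phenethylamine stimulus; Compound dosing: single nominal final test compound concentration of 3 µM; Timing: 140 s kinetic read after compound, 140 s after agonist; Signal: Fluo-8 calcium-sensitive fluorescence; Measure: % inhibition of agonist calcium response; Controls: DMSO and EC80 PEA controls.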
nonsel antag count – nonselective antagonists in TAAR1 counter-screen cells, counter-screen for hTAAR1 antagonist project, cell-based, fluorescence, calcium; inhibition, % at 3 µM; AID 651780, 2012; counterscreen cell line, antagonist mode; 77% of 2,400 active; shares compounds with TAAR1 antagonist; in the data active = inhibition above about 22%;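 also: CHO-Ga16 host cells stimulated with ATP at an EC80 level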
TAAR1 ant conf – human TAAR1 antagonists, retest of hits, confirmation, cell-based, fluorescence; shares compounds with TAAR1 antagonist; AID 651785, 2012; TAAR1-expressing cells, fluorescence antagonist read-out; inhibition, % at 3 µM; 40% of 2,400 active; in the data active = inhibition above about 49%;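 also: CHO-Ga16 host cells challenged with agonist PEA near its EC80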
Ga16 ag counter-1 – calcium activation in Ga16-expressing cells, counter-screen for TAAR1 antagonist project, cell-based, fluorescence; shares compounds with TAAR1 antagonist; agonist counterscreen; activation, % at 3 µM; 18% of 2,400 active; AID 651953, 2012; in the data active = activation above about 12%
TAAR1 ag counter – TAAR1 activation by candidate antagonists – cell-based, fluorescence, counter-screen for TAAR1 antagonist project; shares compounds with TAAR1 antagonist; hTAAR1 cell line, agonist mode; activation, % at 3 µM; 2% of 2,400 active; in the data active = activation above about 37%;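 also: CHO cells stably expressing TAAR1 with calcium dye readout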
TAAR1 ag confirm – human TAAR1 agonists, retest of hits, confirmation, Fluo-8 calcium fluorescence, CHO RD-HGA16 cells; shares compounds with TAAR1 agonist; scaled: DMSO 0%, maximal phenethylamine 100%; activation, % at 3 µM; 82% of 2,400 active; AID 651783, 2012;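 active = activation above a cutoff set at the run's mean compound activation plus 3 SD, cut at about 39% in these data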
Ga16 ag counter-2 – nonselective calcium mobilization agonists, CHO-Ga16 cells, counter-screen for hTAAR1 agonist project, cell-based, fluorescence, CHO-Ga16 parental line; 50% of 2,400 active; activation, % at 3 µM; shares compounds with TAAR1 agonist; Fluo-8 calcium fluorescence; normalized to maximal ATP response, DMSO zero;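 active = activation above the run cutoff, the mean activation over all tested wells plus 3 SD, cut at about 12% in these data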
TAAR1 desensitize – TAAR1 desensitization by agonist hits, confirmation, counter-screen for TAAR1 agonist project, cell-based, fluorescence, tachyphylaxis | shares compounds with TAAR1 agonist | CHO RD-HGA16 hTAAR1, Fluo-8 calcium, beta-PEA response inhibition | inhibition, % at 3 µM | 46% of 2,400 active;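 active = inhibition above the run cutoff, the mean inhibition of all test compounds plus 3 SD, cut at about 49% in these data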;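 also: beta-PEA stimulus applied at its EC80; loss of beta-PEA calcium signal after compound pretreatment read as receptor desensitization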
Ga16 antag count – inhibition of ATP-evoked calcium response in CHO-Ga16 cells, counter-screen for TAAR1 agonist project, cell-based, fluorescence; inhibition, % at 3 µM; 39% of 2,400 active; CHO-Ga16 ATP-induced calcium, Fluo-8 fluorescence; shares compounds with TAAR1 agonist;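 active = inhibition above the plate's mean compound inhibition plus 3 SD, computed per plate, cut at about 22% in these data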
Each line names hits and unclear results; the compound was inactive in the other large screens (follow-up assays come after a bar, where shown).

O=P(Nc1ccccc1)(Oc1ccccc1)Oc1ccccc1	TAAR1 antagonist 74 | nonsel antag count 27 | TAAR1 ant conf 59 | Ga16 ag counter-1 inactive | TAAR1 ag counter inactive
Cc1ccc(S(=O)(=O)N(C)N=O)cc1	none
COC(=O)c1ccc(NC(=O)CSc2nc3ccc(N4C(=O)C5C6C=CC(C6)C5C4=O)cc3s2)cc1 (stereo unspecified)	TAAR1 antagonist 88 | nonsel antag count 41 | TAAR1 ant conf 65 | Ga16 ag counter-1 17 | TAAR1 ag counter inactive
Cc1cc(N2CCNCC2)nc2ccccc12	none
COC(=O)C1=C(c2ccc(C(C)=O)cc2)C[C@@H]2CC[C@H]1N2C(=O)NCc1ccc(F)cc1	none
Cc1ccccc1CCNCc1cc2cccc(C)c2[nH]c1=O	TAAR1 agonist 108, TAAR1 antagonist 86 | TAAR1 ag confirm 112 | Ga16 ag counter-2 17 | TAAR1 desensitize 98 | Ga16 antag count inactive
CN(C)c1ccc(/C=C/C=C2/C(=O)NC(=O)N(c3ccccc3)C2=O)cc1	none
Cc1cccc(NP(=O)(Oc2ccccc2)Oc2ccccc2)c1C	TAAR1 antagonist 73 | nonsel antag count 24 | TAAR1 ant conf inactive | Ga16 ag counter-1 inactive | TAAR1 ag counter inactive
CSCCC(c1nnnn1Cc1ccccc1)N1CCC2(CC1)C(=O)NCN2c1ccccc1 (stereo unspecified)	TAAR1 antagonist 52 (no result: MC4R ag barr, Beta2AR agonist, MC4R antag cAMP) | nonsel antag count 28 | TAAR1 ant conf inactive | Ga16 ag counter-1 inactive | TAAR1 ag counter inactive
CCCCCCn1c(=O)c(C(=O)Nc2ncccc2C)c(O)c2ccccc21	TAAR1 agonist 106, TAAR1 antagonist 74 | TAAR1 ag confirm 55 | Ga16 ag counter-2 30 | TAAR1 desensitize inactive | Ga16 antag count 35
COc1cccc(CNCCc2cccc(F)c2)c1OC	TAAR1 agonist 66 | TAAR1 ag confirm 77 | Ga16 ag counter-2 inactive | TAAR1 desensitize inactive | Ga16 antag count inactive
O=c1[nH]c2ccccc2n1C1CCN(C(c2cccc3ccccc23)c2nnnn2-c2ccc3c(c2)OCCO3)CC1 (stereo unspecified)	none (no result: MC4R ag barr, Beta2AR agonist, MC4R antag cAMP)
COc1ccc(CNCCc2c[nH]c3ccccc23)c(OC)c1OC	none
O=C(C1CCN(S(=O)(=O)c2ccccc2)CC1)N1CCC2(CC1)OCCO2	none
COC(=O)C1=C(c2ccc(F)cc2OCc2ccccc2)C[C@@H]2CC[C@H]1N2C(=O)NCc1ccc([N+](=O)[O-])cc1	TAAR1 antagonist 58 | nonsel antag count 27 | TAAR1 ant conf inactive | Ga16 ag counter-1 inactive | TAAR1 ag counter inactive
Cc1ccc2c(c1)Oc1ccccc1N=C2	none (no result: Beta2AR agonist)
COC1=CC(=O)O[C@@H](/C=C/c2ccccc2)C1	none
O=c1[nH]c2ccccc2n1C1CCN(C(c2ccccc2OC(F)(F)F)c2nnnn2Cc2ccccc2)CC1 (stereo unspecified)	none (no result: MC4R ag barr, Beta2AR agonist, MC4R antag cAMP)
COc1ccccc1CCNCc1ccc(OC)c(OC)c1OC	TAAR1 agonist 62, TAAR1 antagonist 55 | TAAR1 ag confirm 85 | Ga16 ag counter-2 inactive | TAAR1 desensitize 74 | Ga16 antag count inactive
COC(=O)C1=C(c2cccc(C#N)c2)C[C@@H]2CC[C@H]1N2C(=O)N1CCC(C)CC1	none
COC(=O)c1cn(C(=O)c2cccc3ccccc23)c2ccccc12	none
CNc1ccc2oc(C[C@H]3O[C@@]4(CC[C@H]3C)O[C@H]([C@H](C)C(=O)c3ccc[nH]3)[C@H](C)C[C@H]4C)nc2c1C(=O)O	TAAR1 agonist 198, TAAR1 antagonist 106 | TAAR1 ag confirm 184 | Ga16 ag counter-2 146 | TAAR1 desensitize 107 | Ga16 antag count 101
O=C1NC(=O)N(c2ccccc2)C(=O)/C1=C/C=C/c1ccco1	TAAR1 agonist 57, Beta2AR agonist 59 | TAAR1 ag confirm inactive | Ga16 ag counter-2 13 | TAAR1 desensitize inactive | Ga16 antag count inactive
O=c1[nH]c(=O)n(CCc2ccccc2)c(O)c1C=NCc1ccc2c(c1)OCO2	none
Cc1ccc(N2C(=O)NC(=O)/C(=C\C=C\c3ccco3)C2=O)cc1C	TAAR1 agonist 54, Beta2AR agonist 60 | TAAR1 ag confirm 76 | Ga16 ag counter-2 48 | TAAR1 desensitize 69 | Ga16 antag count 29
